The source of these data is the RNAGym collection of RNA variant scans (doi:10.1126/science.aae0568).

Variants at the floor of the assay were thinned out. A value given as a limit tells only on which side of the number the result lay.

Sequences and labels used below:
B1: tRNA (parent)
chain: GUUCCGUUGGCGUAAUGGUAACGCGUCUCCCUCCUAAGGAGAAGACUGCGGGUUCGAGUCCCGUACGGAACG

Variants of B1 are the subject of this series. The series can be described thus: yeast fitness relative to wild type (ratio to wild type); higher = fitter; tRNA-Arg(CCU), competitive growth, 37 C, YPD. The procedure, abridged: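 Changes in genotype frequencies gave Darwinian fitness relative to wild type. Frequencies were read by 100-nucleotide paired-end sequencing of gene amplicons before and after pooled Saccharomyces cerevisiae strains, carrying tRNA-Arg(CCU) gene variants at the native locus, were competed in YPD at 37°C for 24 hours in six replicates. A genotype was kept only with ≥ 100 starting reads, and estimates < 0.5 were set to 0.5.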
In the case of GUUCCGUUGGCGUAAUGGUAACGCGUCGCCCUCCUAAGGAGAAGACUGCGGGUUCGCGUCCCGUCCGGAACG [U28G A57C A65C], the yeast fitness was at most 0.5. Under GUCCCGUUGGCGUUAUGGUCACGCGUCUCGCUCCUAAGGAGAAGACUGCGGGUUUGAGUCCCGUACGGAACG [U3C A14U A20C C30G C55U] stands at most 0.5. Under GUUCGGUAGGCGUAAUGGUAACGCGUCUACCUCCCAAGGAGAAGACUGCGGGUUCGAGUCCCGUACGGAACG [C5G U8A C29A U35C] stands at most 0.5. The figure for GUUACGUUGGCGUAAUGGUAACGCGUCUCCCUCCUAAGGAGAAGACUGCGGCUUCGAGUCCCGUAUGGAACG [C4A G52C C66U] is at most 0.5; for GUUCUGUUGGCGUAAUGGUAACGCGUCUCCCUUCUAAGGAGAAGACUGGGGGUUCGAGUCCCGUCCGGAACG [C5U C33U C49G A65C] it is at most 0.5. As to GUUCCGUUGGCGUAAUGGUAACGCGUCCCGCUCCUAAGGAGAAGCCUGUGGGUUCGAGUCCCGUACGGAACG [U28C C30G A45C C49U], the yeast fitness is at most 0.5. The figure for GUUCCGUUGGCGUAAUGGUAACUCGUCUCCCUCCUAAGGGGAAGACUGCGGGUUCGAGUCCCAUACGGAACG [G23U A40G G63A] is at most 0.5.

GUUCCGUUGCUGUAAUGGUAACGCGUCUGCCUCCUAAGGAGAAGACUGCGGGUUUGAGUCCCGUACGGAACG [G10C C11U C29G C55U]: the yeast fitness was found to be 0.556. The figure for GAUCCGUUGGCGUAAUGGUCACGCGUCUCCCUCCUAAGGAGAAGACUGCGGGUUCGAGUCCCGUACGGCACG [U2A A20C A69C] is 0.78; for GUUCCGUUGGUGUAAUGGUAACGCGUCUCCCUCCUAAGGAGAAAACUGCGGGUUGGAGUCCCGUACGGAACG [C11U G44A C55G] it is 0.572; for GUUCCGAUCGCGUAAUCGUAACGCGUCUCCCUCCUAAGGAGAAGACUACGGGUUCGAGUCCCGUAUGGAACG [U7A G9C G17C G48A C66U] it is at most 0.5. For the variant GUGCCGUUGGCGUAAUGGUAACGCGUCUCCCUUCUACGGAGAAGACUGCGGGUUCGAGUCCCGUCCGGAACG [U3G C33U A37C A65C], the yeast fitness is at most 0.5. For the variant GUUCUGUUGGCGUAAUGGUAACGCGUGUCCCUCCUAAGGAGAAGACUGCGGGUUCGAGUCCCGUACGGAACG [C5U C27G], the yeast fitness is 0.61.

On to GUUCCGUUGGCGUAAUGGUAACGCGUCUCCCUCCUAAGGAGAAGGCUGCGGGUUCGACUCCCGUACUCAACG [A45G G58C G67U G68C], for which the yeast fitness was at most 0.5. Under GUUCUGUUGGCGUAAUGGUAACGCGUCUCCCUCCUAAGGAGAAGACUGCGGGUUGGAGUCCCGUACGGAACG [C5U C55G] stands 0.676; under GUUCCGUUGGCGUAAAGGUAACGCGUCUCCCUCCUAAGGAGAAGACUGCCGGUGCGAGUCCCGUACGGCACG [U16A G50C U54G A69C], at most 0.5. Consider GUCCCGUUGGCGUAAUGGUAACGCGUCUCCCUCCUAAGGAGAAGACUGCGGGUUCGGGUCCCGUACGGAUCG [U3C A57G A70U], for which the yeast fitness is 0.564. The figure for GUUCCGUUGGGGUAAUGGUAACGCGUCUCUCUCCUAAGGAGAAGACUGCGGGUUCGAGUCCCGUACGGAACG [C11G C30U] is 0.643; for GUUCCGUUGGCGUAAUGGUAACGCGUCUCCCUCCUAAGGAGAAGGCUGCGGGUUCGAGUCCUGUAAGGAACG [A45G C62U C66A] it is at most 0.5; for GUUCCGUUGGCGUAAUGGUAACGCGUCUCCCUCCUAAGGAGAAGACUGCGGGUUCGAGUCGCGUACAGAACG [C61G G67A] it is 0.592. Consider GUUCCGUUCGCGUAAUGGUAACGCGUCCCCCUCCUAAGGAGUAGACCGCGGGUUCGAGUCCCGUACGGAACG [G9C U28C A42U U47C], for which the yeast fitness was 0.54. The figure for GUUCCGUUGGCGUAGUGGUAACGCGUCUCCCUCUUAAGGAGAACACUGCCGGUUCGAGUCCUGUACGGAACG [A15G C34U G44C G50C C62U] is at most 0.5; for GUUCCGUUGGUGUAAUGGAACCGCGUCUCCCUCCUAAGGAGGAGACUGCGGGUUCGAGUCCCGUACGGAACG [C11U U19A A21C A42G] it is 0.568; for GUUGCGUUGGCGUAAUGGUAAUGCGUCUCCCUCCUAAGGAGAAGACUGCGGGUUGGAGUCCCGUACGGAACG [C4G C22U C55G] it is at most 0.5. As to GUUCCGUUGGCGUAAUGAUAACGCGUCUCCCUCCUAAGGAGAAGACUGCGGGUUCGACUCCCGUACGAAACG [G18A G58C G68A], the yeast fitness is at most 0.5. In the case of GCUCCGUUGGCGUAAUGGUGAUGAGUCUCCCUCCUAAGGAGAAGACUGCGGGUUCGAGUCCCGUACGGGACG [U2C A20G C22U C24A A69G], the yeast fitness was at most 0.5. Turning to GUUACGUUGGCGUCAUGGUAACGCGUAUCCCUCCUAAGGAGAAGACUGCGGGUUCGAGUCCCGUACGGAACG [C4A A14C C27A], the yeast fitness was at most 0.5. As for GUUCCGUUGGCGUGAUGGUAACGCGUCUCCCUCCUAAGGAGAAGACUGCGGGUUCGGGUCCCGUACGGAACG [A14G A57G], the yeast fitness came out at 0.905. Under GUUCCGUUGGCGUAAUGGUAACGCGUCUACCUCCUCAGGAGAAGACUGCGGCUUCGAGUCCCGUACGGAACG [C29A A36C G52C] stands 0.545. Under GUUCUGUUGGCGUAAUGGUAACGCGUCUCCCUCCUUAGGAGAAGACUGCGGGUUCGAGUCCCGUUCGGAACG [C5U A36U A65U] stands 0.712; under GUUCCGUUGGCGUAAUGAUAACGCGAUUCCCUCCUAAGGAGAAGACUGUGGGUUCGAAUCCCGUGCGGAACG [G18A U26A C27U C49U G58A A65G], at most 0.5.

Consider GAUCGGUAGGCGUAAUGGUAACGCGUCUCCCUCCUAAGGAGAAGACUGCGGGUUCGAGUCACGUACGGAACG [U2A C5G U8A C61A], for which the yeast fitness was at most 0.5.

For the variant GUUCCGUUGGCGUAAUAGUAACGGGUGUCCCUCCUAAGGAGAAGACUGCGGGUUCGAGUCCCGUACAGAACG [G17A C24G C27G G67A], the yeast fitness turned out to be 0.583.

For the variant GUUCCGUUGGCGUAAUGGUACCGCGUCUCCCUCCUAAGGAGAAAACCGCGGGUUCGAGUCCCGUACGGAACG [A21C G44A U47C], the yeast fitness was found to be 0.51. In the case of GUUCCGGUGGCGUAAUGGUAACCAGUCUCGCUCCUUAGGAGAAGACUGCGGGUUCGAGUCUCGUUCGGAACG [U7G G23C C24A C30G A36U C61U A65U], the yeast fitness was at most 0.5. The figure for GUUCCGUCGGCGUAAUGGUAACGCGUCUCCCUCCUCAGGAAAAGACUGCGGGUUCGAGUCCCGUACGACACG [U8C A36C G41A G68A A69C] is at most 0.5. Under GUUGCGUUGGCGUAAUGGCAAGGCGUCUCCCUCCUAAGGAGAAGACUGCAGGUUCGCGUCCCGUACGGAACG [C4G U19C C22G G50A A57C] stands at most 0.5; under GUUCCAUUGGCGUAAUGGUAACGCGUCUCCCUCCAAAGGAGAAGACUGCGGGUUCGAGUCCCGUACGGAACG [G6A U35A], 0.775.
